The full list was thinned out, with hits kept by preference.
TLR4-MyD88 BLA – TLR4-MyD88 interaction inhibition in cells; O00206+Q99836; HeLa CL3-4 TLR4/MyD88 BLA complementation, FRET ratio; inhibition, % at 8.4 µM; 200,000 tested, 0.18% active; AID 861; in the data active means inhibition above about 25%
CHOP inh – inhibitors of CHOP induction in ER stress response | CHO-K1 CHOP-promoter luciferase, tunicamycin-induced, 15-18 h | inhibition, % at 10 µM | 220,000 tested, 3.8% active | AID 2732;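 active means compounds that reduced the stress-induced luciferase reporter signal by more than about 70% of percent inhibition, limit read from the data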
UPR CHOP act – apoptotic UPR (CHOP) activation. CHO-CHOP luciferase reporter, luminescence; percent of tunicamycin response over DMSO baseline. activation, % at 10 µM. 330,000 tested, 0.34% active;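 active means at 10 µM dose, activation of 40% or more, normalized to positive control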
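System: CHO-CHOP luciferase reporter cell line; amount: 500 cells/well; buffer or medium: F12 medium containing 10% fetal bovine serum; incubation: 6 h compound exposure at 37 °C after overnight seeding; measured by: luciferase luminescence after 10 min with Steady-Glo reagent; evaluation: % reporter activation, DMSO baseline versus tunicamycin full activation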
NOD2-RIPK2 inh – NOD2-RIPK2 protein interaction inhibition | AID 624267 | O43353 | inhibition, % at 4.98 µM | 360,000 tested, 0.38% active | CHO BLA complementation NOD2-RIPK2, CCF4 ratio; in the data active means inhibition above about 21%
TLR9-MyD88 block – blocks human TLR9 binding to MyD88; Q9NR96+Q99836; CHO BLA complementation TLR9-MyD88, CCF4 FRET ratio; inhibition, % at 4.98 µM; 340,000 tested, 0.21% active;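 active means inhibition above the mean over all tested compounds plus 3 SD, cut at about 21% in these data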
Target sequence (Q99836 whole entry, looked up): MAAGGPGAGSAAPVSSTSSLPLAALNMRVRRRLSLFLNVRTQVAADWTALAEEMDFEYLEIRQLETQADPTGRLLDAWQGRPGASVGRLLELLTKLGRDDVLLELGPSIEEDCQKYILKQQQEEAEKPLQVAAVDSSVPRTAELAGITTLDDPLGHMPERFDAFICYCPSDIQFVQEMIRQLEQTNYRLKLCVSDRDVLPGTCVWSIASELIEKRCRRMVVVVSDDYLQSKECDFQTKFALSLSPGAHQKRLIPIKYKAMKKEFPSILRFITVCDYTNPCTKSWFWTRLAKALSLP
Target sequence (Q9NR96 whole entry, looked up): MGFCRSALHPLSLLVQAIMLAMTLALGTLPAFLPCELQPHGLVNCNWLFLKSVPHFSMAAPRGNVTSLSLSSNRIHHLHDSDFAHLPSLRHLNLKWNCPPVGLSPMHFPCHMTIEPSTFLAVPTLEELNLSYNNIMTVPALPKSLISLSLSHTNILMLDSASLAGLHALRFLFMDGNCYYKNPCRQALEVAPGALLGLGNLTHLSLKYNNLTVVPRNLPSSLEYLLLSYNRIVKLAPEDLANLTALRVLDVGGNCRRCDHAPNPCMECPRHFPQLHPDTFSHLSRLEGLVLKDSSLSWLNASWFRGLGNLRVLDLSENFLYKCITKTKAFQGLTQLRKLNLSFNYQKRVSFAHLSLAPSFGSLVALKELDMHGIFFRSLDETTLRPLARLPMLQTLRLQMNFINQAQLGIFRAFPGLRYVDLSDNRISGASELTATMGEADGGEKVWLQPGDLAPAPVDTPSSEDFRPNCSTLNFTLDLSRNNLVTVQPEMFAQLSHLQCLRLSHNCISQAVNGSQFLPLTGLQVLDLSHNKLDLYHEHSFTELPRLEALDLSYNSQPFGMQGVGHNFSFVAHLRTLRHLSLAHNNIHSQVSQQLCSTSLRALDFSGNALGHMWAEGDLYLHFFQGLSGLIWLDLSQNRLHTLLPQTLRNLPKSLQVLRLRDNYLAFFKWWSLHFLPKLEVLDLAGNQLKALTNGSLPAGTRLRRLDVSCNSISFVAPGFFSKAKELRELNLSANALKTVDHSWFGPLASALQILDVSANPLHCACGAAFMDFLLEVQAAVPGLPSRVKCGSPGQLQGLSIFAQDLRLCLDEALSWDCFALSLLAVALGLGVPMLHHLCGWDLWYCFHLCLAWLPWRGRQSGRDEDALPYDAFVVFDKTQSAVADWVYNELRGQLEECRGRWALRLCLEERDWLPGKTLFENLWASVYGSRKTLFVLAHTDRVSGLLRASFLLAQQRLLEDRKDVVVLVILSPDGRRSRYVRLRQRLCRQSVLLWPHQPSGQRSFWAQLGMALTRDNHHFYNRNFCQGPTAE
XBP1 UPR activ – activators of adaptive arm of unfolded protein response (XBP1) | CHO-XBP1 luciferase reporter, IRE1-XBP1 UPR activation, luminescence; percent of tunicamycin response, DMSO as zero | activation, % at 20 µM | 330,000 tested, 0.33% active | AID 463104;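 active means versus positive control, 20 µM dose yields 30% or more activation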
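Material: CHO-XBP1 cells stably carrying IRE1-XBP1-driven luciferase reporter | Medium: F12 with 10% serum | Compound dosing: 20 µM single concentration, DMSO 1% | Incubation: Overnight seeding at 37 °C, 6 h compound treatment at 37 °C | Detection: Steady-Glo luminescence read | Read-out basis: % activation of reporter signal versus tunicamycin and DMSO controls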
TLR4 MyD88 cnf – confirmation of human TLR4-MyD88 binding inhibitors; shares compounds with TLR4-MyD88 BLA; HeLa CL3-4 BLA complementation, CCF4 FRET ratio; inhibition, % at 8.4 µM; 350 tested, 50% active;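 active means mean inhibition across three repeat runs above about 25% carried over from the earlier screen, limit read from the data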
BLA inh HeLa – beta-lactamase inhibition flagged in TLR4-MyD88 counter-screen | 350 tested, 63% active | inhibition, % at 8.4 µM | HeLa BLA reporter, CCF4 FRET ratio | AID 1237 | shares compounds with TLR4-MyD88 BLA;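 active means mean inhibition over three repeats above about 26% taken from the earlier screen, limit read from the data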;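 further: HeLa cells stably expressing beta-lactamase reporter as counterscreen for TLR4-MyD88 inhibitors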
CHOP inh conf – confirmation of CHOP induction inhibitors. 2,100 tested, 45% active. CHO-CHOP promoter luciferase reporter, tunicamycin-induced, luminescence. AID 504437. shares compounds with CHOP inh. inhibition, % at 10 µM;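 active means mean of three repeat readings of reporter signal inhibition above a set limit, cut at about 70% in these data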
TLR9-MyD88 cf – TLR9-MyD88 interaction inhibition, confirmation; shares compounds with TLR9-MyD88 block; CHO TLR9/MyD88 BLA complementation, CCF4 FRET ratio; inhibition, % at 4.98 µM; 680 tested, 51% active; AID 540250;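 active means mean inhibition across three repeats above about 21% taken from the earlier screen, limit read from the data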;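 further: blue over green emission ratio reports constitutive TLR9 MyD88 association via BLA complementation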
BLA counter-1 – beta-lactamase reporter inhibition, counter-screen artifact; shares compounds with TLR9-MyD88 block; CHO-BLA cells, CCF4 FRET ratio, BLA reporter; inhibition, % at 4.98 µM; 680 tested, 7% active; AID 540251;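 active means mean inhibition above a 50% cutoff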;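 further: counterscreen of TLR9-MyD88 hits on CMV-driven BLA in CHO-K1 cells; higher means less blue over green ratio so more BLA blockade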
TLR9 CHO tox – counter-screen for TLR9-MyD88 inhibitors: cytotoxicity in CHO cells | shares compounds with TLR9-MyD88 block | luminescence | inhibition, % at 4.98 µM | 680 tested, 39% active; in the data active means inhibition above about 11%
NOD2-RIPK2 conf – NOD2-RIPK2 interaction inhibition confirmed. shares compounds with NOD2-RIPK2 inh. CHO cells, NOD2-RIPK2 BLA complementation, CCF4 FRET. inhibition, % at 4.98 µM. 1,200 tested, 70% active. AID 624370;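 active means mean inhibition across replicates above a set limit taken from the earlier primary screen, cut at about 21% in these data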
BLA counter-2 – counter-screen for NOD2-RIPK2 interaction inhibitors: BLA reporter | inhibition, % at 4.98 µM | AID 624371 | shares compounds with NOD2-RIPK2 inh | 1,200 tested, 57% active | CHO BLA reporter, CCF4 FRET ratio, counterscreen;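 active means mean inhibition above the low-control mean inhibition plus three low-control SD, cut at about 11% in these data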
Numbers stand for hits.

Results for Cc1ccc2nc(NC(=O)c3ccc4ncsc4c3)sc2c1 ?
TLR4-MyD88 BLA: inactive; CHOP inh: 103; UPR CHOP act: inactive; NOD2-RIPK2 inh: inactive; TLR9-MyD88 block: inactive; XBP1 UPR activ: inactive; CHOP inh conf: inactive

How did Cc1ccc(-c2cc(-c3ccccc3)c3c(N)c(S(C)(=O)=O)sc3n2)cc1 do in these assays?
TLR4-MyD88 BLA: 28; CHOP inh: inactive; UPR CHOP act: inactive; NOD2-RIPK2 inh: 35; TLR9-MyD88 block: 46; XBP1 UPR activ: inactive; TLR4 MyD88 cnf: 31; BLA inh HeLa: 50; NOD2-RIPK2 conf: 62; BLA counter-2: 71

What do the screens show for `CCOC(=O)C1CCCN(S(=O)(=O)c2ccc(Br)s2)C1` (centres undefined)?
TLR4-MyD88 BLA: inactive; CHOP inh: inactive; UPR CHOP act: inactive; NOD2-RIPK2 inh: inactive; TLR9-MyD88 block: inactive; XBP1 UPR activ: inactive

What do the screens show for `O=[N+]([O-])/C=C\c1ccc(N2CCCC2)c(F)c1`?
TLR4-MyD88 BLA: inactive; CHOP inh: 108.6; NOD2-RIPK2 inh: 31.0; TLR9-MyD88 block: inactive; CHOP inh conf: inactive; NOD2-RIPK2 conf: 77.1; BLA counter-2: 22.5

Results for C[C@H](O)C#Cc1ccc2c(c1)O[C@@H](CN(C)Cc1ccc(-c3ccccc3)cc1)[C@H](C)CN([C@@H](C)CO)S2(=O)=O ?
NOD2-RIPK2 inh: inactive; TLR9-MyD88 block: inactive

Results for O=S(=O)(c1ccc(NC(=S)N/N=C/c2c3ccccc3cc3ccccc23)cc1)N1CCOCC1 ?
TLR4-MyD88 BLA: 39; CHOP inh: inactive; UPR CHOP act: inactive; NOD2-RIPK2 inh: 22; TLR9-MyD88 block: inactive; XBP1 UPR activ: inactive; TLR4 MyD88 cnf: inactive; BLA inh HeLa: 43; NOD2-RIPK2 conf: 49; BLA counter-2: 53

Results for CNC(=O)c1c(NC(=O)c2cc(-c3cc(C)c(C)cc3O)n[nH]2)sc2c1CCCC2 ?
CHOP inh: 103; UPR CHOP act: inactive; XBP1 UPR activ: 50; CHOP inh conf: inactive

What do the screens show for `COc1cc(C)nc(OCCNC(=O)COc2ccc(Cl)cc2C)n1`?
TLR4-MyD88 BLA: inactive; CHOP inh: inactive; UPR CHOP act: inactive; NOD2-RIPK2 inh: inactive; TLR9-MyD88 block: inactive; XBP1 UPR activ: inactive

What do the screens show for `Cc1ccccc1CS(=O)(=O)c1nnc([C@H](Cc2ccccc2)NC(=O)OC(C)(C)C)o1`?
TLR4-MyD88 BLA: inactive; CHOP inh: 112; UPR CHOP act: inactive; NOD2-RIPK2 inh: 57; TLR9-MyD88 block: inactive; XBP1 UPR activ: inactive; CHOP inh conf: 136; NOD2-RIPK2 conf: 50; BLA counter-2: inactive

Results for CCc1ccc2c(c1)C1(NN=C(c3cccc4ccccc34)S1)C(=O)N2 (centres undefined) ?
TLR4-MyD88 BLA: 31; CHOP inh: 104; UPR CHOP act: 95; NOD2-RIPK2 inh: 30; TLR9-MyD88 block: 27; XBP1 UPR activ: inactive; TLR4 MyD88 cnf: inactive; BLA inh HeLa: 28; CHOP inh conf: inactive; NOD2-RIPK2 conf: inactive; BLA counter-2: inactive

How did COc1ccc(Oc2nccc(-c3ccc(Cl)cc3)n2)cc1 do in these assays?
TLR4-MyD88 BLA: inactive; CHOP inh: inactive; UPR CHOP act: inactive; NOD2-RIPK2 inh: inactive; TLR9-MyD88 block: inactive; XBP1 UPR activ: inactive

What do the screens show for `COc1ccc(N2C(=O)CC(Sc3nnnn3-c3ccc(F)cc3)C2=O)cc1` (centres undefined)?
TLR4-MyD88 BLA: inactive; CHOP inh: 106.6; UPR CHOP act: inactive; NOD2-RIPK2 inh: 41.0; TLR9-MyD88 block: inactive; XBP1 UPR activ: inactive; CHOP inh conf: 134.1; NOD2-RIPK2 conf: 43.7; BLA counter-2: 12.0

How did Cc1cccc2c1N(C)C(=O)C2=O do in these assays?
TLR4-MyD88 BLA: inactive; CHOP inh: inactive; UPR CHOP act: inactive; NOD2-RIPK2 inh: inactive; TLR9-MyD88 block: inactive; XBP1 UPR activ: inactive

What do the screens show for `O=C(NC1CCCCC1)C(c1ccccc1)N1CCc2ccccc21` (centres undefined)?
TLR4-MyD88 BLA: inactive; CHOP inh: inactive; UPR CHOP act: inactive; NOD2-RIPK2 inh: inactive; TLR9-MyD88 block: inactive; XBP1 UPR activ: inactive

Results for CN1CCC(C)(C(=O)Nc2ccc3c(c2)OCCO3)C1 (centres undefined) ?
NOD2-RIPK2 inh: inactive

Results for CCN1CCN(c2ccc(NC(=O)c3ccc([N+](=O)[O-])o3)cc2Cl)CC1 ?
TLR4-MyD88 BLA: 30; CHOP inh: inactive; NOD2-RIPK2 inh: 31; TLR9-MyD88 block: inactive; TLR4 MyD88 cnf: inactive; BLA inh HeLa: inactive; NOD2-RIPK2 conf: 25; BLA counter-2: 16

Results for O=Cc1s/c(=N\S(=O)(=O)c2ccccc2)n(CCCCl)c1Cl ?
TLR4-MyD88 BLA: 30; CHOP inh: 107; NOD2-RIPK2 inh: 85; TLR9-MyD88 block: 37; TLR4 MyD88 cnf: 28; BLA inh HeLa: inactive; CHOP inh conf: 112; TLR9-MyD88 cf: 42; BLA counter-1: inactive; TLR9 CHO tox: 96; NOD2-RIPK2 conf: 96; BLA counter-2: 36

How did O=c1c2ccccc2sn1-c1ccc(S(=O)(=O)N2CCCCC2)cc1 do in these assays?
TLR4-MyD88 BLA: inactive; UPR CHOP act: inactive; NOD2-RIPK2 inh: inactive; TLR9-MyD88 block: inactive; XBP1 UPR activ: inactive

Results for COc1ccc(/C=C/C(=O)OCC(=O)NCCC2=CCCCC2)cc1S(=O)(=O)N1CCOCC1 ?
TLR4-MyD88 BLA: inactive; CHOP inh: inactive; UPR CHOP act: inactive; NOD2-RIPK2 inh: inactive; TLR9-MyD88 block: inactive; XBP1 UPR activ: inactive

What do the screens show for `CC1=C/C(=N\OS(=O)(=O)c2ccccc2)C(C)=CC1=O`?
TLR4-MyD88 BLA: inactive; CHOP inh: 111; UPR CHOP act: inactive; NOD2-RIPK2 inh: 54; TLR9-MyD88 block: inactive; XBP1 UPR activ: inactive; CHOP inh conf: 128; NOD2-RIPK2 conf: 51; BLA counter-2: 13
